The target of test [1] is Serine protease 1 (Homo sapiens) (UniProt P07477). The test can be described thus: Inhibition of beta-trypsin (unknown origin) at 25 nM using Bz-FVRpNA substrate by spectrophotometry method.
The species named for a further test is Homo sapiens. The test can be described thus: Inhibition of alpha chymotrypsin (unknown origin) at 25 uM using Ac-GRPY-pNA by spectrophotometry method.
For test [2], the target named is T1, Suppressor of tumorigenicity 14 protein (Homo sapiens) (UniProt Q9Y5Y6).
T1 sequence (whole entry): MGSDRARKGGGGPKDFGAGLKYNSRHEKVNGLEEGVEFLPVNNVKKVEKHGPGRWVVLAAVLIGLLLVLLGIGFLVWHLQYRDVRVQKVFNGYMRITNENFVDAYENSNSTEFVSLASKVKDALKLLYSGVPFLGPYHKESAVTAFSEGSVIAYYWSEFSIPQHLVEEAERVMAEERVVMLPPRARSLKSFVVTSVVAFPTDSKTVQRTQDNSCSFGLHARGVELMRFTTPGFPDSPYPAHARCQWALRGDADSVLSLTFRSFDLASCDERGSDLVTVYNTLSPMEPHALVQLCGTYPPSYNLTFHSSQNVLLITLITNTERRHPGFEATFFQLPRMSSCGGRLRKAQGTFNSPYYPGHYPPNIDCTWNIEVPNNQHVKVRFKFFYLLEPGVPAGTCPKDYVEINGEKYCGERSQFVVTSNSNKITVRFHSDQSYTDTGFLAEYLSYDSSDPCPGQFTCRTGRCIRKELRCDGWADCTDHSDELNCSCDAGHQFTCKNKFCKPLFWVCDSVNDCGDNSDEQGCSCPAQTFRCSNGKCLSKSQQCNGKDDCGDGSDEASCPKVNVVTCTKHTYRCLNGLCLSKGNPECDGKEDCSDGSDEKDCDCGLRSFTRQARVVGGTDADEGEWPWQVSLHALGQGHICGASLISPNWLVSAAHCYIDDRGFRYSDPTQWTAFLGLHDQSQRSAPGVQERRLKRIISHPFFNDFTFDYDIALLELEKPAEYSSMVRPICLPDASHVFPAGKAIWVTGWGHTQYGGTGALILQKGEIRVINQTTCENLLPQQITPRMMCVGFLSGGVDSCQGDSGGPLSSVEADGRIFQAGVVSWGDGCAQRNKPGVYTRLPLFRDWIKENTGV
Put plainly: Inhibition of matriptase (unknown origin) at 10 uM using Ac-RQFRpNA substrate by spectrophotometry method.

A further test concerns the target Kallikrein-4 (Homo sapiens, UniProt Q9Y5K2). The test can be described thus: Inhibition of KLK4 (unknown origin) expressed in Sf9 cells at 25 nM using FVQRpNA substrate by spectrophotometry method.
The next test has as its target Plasminogen (Homo sapiens, UniProt P00747). Put plainly: Inhibition of plasmin (unknown origin) at 50 uM using Ac-RM(O2)YRpNA substrate by spectrophotometry method.
For test [3], the target named is Coagulation factor XI (Homo sapiens) (UniProt P03951). Put plainly: Inhibition of factor 11a (unknown origin) at 10 uM using Bz-FVRpNA substrate by spectrophotometry method.
Chain of Coagulation factor XI (Homo sapiens) (P03951 19-387 limits assumed): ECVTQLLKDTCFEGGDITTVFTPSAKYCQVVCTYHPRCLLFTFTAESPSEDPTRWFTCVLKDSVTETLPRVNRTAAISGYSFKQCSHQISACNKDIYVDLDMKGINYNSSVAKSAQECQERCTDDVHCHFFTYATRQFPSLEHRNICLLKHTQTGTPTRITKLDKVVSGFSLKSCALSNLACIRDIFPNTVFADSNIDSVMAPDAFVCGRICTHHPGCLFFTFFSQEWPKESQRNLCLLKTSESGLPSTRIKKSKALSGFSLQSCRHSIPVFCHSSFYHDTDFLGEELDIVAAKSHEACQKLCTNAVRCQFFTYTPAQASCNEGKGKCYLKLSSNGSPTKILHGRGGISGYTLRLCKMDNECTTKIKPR
Chain of Coagulation factor XI (Homo sapiens) (P03951 388-625 limits assumed): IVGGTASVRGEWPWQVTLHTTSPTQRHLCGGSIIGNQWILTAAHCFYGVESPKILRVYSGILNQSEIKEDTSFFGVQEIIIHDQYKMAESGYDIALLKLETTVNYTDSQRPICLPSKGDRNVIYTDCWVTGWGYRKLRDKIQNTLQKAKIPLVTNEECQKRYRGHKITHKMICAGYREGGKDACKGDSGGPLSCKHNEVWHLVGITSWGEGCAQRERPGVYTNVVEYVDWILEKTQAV
Test [4] concerns the target T2, Coagulation factor XII (Homo sapiens) (UniProt P00748).
T2 sequence (whole entry): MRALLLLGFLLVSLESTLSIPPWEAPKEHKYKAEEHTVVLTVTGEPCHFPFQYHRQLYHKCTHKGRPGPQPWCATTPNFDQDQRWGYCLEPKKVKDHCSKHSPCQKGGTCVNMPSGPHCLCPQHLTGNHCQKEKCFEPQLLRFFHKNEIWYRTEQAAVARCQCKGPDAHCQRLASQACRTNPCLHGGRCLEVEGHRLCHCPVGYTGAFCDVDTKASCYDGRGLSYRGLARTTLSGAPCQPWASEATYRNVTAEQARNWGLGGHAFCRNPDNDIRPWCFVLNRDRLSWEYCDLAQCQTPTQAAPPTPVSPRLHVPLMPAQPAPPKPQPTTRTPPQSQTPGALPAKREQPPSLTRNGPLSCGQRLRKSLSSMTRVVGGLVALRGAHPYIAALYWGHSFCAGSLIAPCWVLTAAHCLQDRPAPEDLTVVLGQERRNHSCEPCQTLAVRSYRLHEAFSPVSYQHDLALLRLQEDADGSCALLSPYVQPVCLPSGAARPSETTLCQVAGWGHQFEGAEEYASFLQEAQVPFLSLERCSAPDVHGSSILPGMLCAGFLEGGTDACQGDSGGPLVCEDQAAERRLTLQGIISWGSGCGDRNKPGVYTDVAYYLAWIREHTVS
The test can be described thus: Inhibition of factor 12a-alpha (unknown origin) at 10 uM using Ac-QRFRpNA substrate by spectrophotometry method.

The next test deals with T3, Kallikrein-5 (Homo sapiens, UniProt Q9Y337).
T3 sequence (Q9Y337 whole entry): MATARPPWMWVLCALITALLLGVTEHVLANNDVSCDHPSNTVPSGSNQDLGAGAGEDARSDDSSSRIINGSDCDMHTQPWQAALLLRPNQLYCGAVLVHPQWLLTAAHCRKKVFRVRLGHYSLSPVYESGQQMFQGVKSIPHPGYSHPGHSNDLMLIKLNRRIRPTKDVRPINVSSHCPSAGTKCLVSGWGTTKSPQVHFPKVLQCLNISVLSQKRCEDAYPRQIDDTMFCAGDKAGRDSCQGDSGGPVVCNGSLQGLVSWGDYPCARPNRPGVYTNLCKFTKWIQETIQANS
Put plainly: Inhibition of KLK5 (unknown origin) expressed in Pichia pastoris X33 using Ac-YRSR-pNA by spectrophotometry method. In a few lines:
(§1)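 Inhibition constants were measured in 0.1 M Tris pH 8.0, 0.1 M NaCl, 0.005% Triton X-100 with 100 µM peptide-pNA substrate. Protease-specific additives were also included. Absorbance at 405 nm was read every 10 s over 300 s. Rates were compared with no-inhibitor controls, and Morrison Ki was fitted by non-linear regression.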

In the next test the target is Kallikrein-7 (Homo sapiens, UniProt P49862). Put plainly: Inhibition of KLK7 (unknown origin) expressed in Pichia pastoris X33 using KHLY-pNA substrate by spectrophotometry method. Put shortly:
as §1

A further test concerns the target Trypsin (Homo sapiens, UniProt P07477+P07478+P35030). Put plainly: Inhibition of trypsin (unknown origin). Format: protein assay.

The structures appear in SMILES notation. Calls of active or inactive are those of the source. The rule behind the calls is not given here. Bridge positions count the residues as written; N and C are the ends. Peptide text beside a SMILES is read from it.

Chain of Plasminogen (P00747 97-580 limits assumed): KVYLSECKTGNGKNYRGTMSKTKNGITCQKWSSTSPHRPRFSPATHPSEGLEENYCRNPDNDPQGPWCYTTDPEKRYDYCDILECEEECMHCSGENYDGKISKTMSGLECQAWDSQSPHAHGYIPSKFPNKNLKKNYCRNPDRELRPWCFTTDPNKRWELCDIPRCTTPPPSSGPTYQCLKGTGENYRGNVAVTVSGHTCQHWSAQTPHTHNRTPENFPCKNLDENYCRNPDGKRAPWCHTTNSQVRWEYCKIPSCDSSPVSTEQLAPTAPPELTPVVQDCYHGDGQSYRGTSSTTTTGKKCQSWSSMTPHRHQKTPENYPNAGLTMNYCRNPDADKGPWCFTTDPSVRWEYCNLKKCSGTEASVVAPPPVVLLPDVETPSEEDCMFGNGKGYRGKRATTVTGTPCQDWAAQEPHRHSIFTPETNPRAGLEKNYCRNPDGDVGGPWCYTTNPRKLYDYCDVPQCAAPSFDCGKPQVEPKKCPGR
Chain of Plasminogen (P00747 581-810 limits assumed): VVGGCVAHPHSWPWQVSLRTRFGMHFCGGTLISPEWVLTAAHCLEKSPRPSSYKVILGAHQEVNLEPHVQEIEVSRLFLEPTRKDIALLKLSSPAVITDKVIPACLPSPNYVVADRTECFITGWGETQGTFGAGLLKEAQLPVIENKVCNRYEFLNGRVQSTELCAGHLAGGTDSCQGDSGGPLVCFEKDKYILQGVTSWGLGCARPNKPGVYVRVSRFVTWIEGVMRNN
Chain of Kallikrein-7 (P49862 whole entry): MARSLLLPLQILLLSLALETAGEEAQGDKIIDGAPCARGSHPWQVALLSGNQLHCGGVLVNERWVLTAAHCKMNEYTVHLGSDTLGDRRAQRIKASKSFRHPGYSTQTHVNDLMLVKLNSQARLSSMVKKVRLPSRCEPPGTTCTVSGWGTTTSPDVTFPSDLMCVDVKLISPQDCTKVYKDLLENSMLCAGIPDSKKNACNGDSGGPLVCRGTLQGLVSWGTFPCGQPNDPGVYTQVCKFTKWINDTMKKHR
Chain of Serine protease 1 (Homo sapiens) (P07477 whole entry): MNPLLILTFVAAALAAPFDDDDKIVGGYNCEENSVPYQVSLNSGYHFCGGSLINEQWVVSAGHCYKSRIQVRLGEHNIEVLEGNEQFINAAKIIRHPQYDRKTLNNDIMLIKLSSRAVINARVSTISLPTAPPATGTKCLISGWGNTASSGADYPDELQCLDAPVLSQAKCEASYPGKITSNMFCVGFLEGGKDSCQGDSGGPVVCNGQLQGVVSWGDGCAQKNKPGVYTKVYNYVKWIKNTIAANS
Chain of Kallikrein-4 (Q9Y5K2 whole entry): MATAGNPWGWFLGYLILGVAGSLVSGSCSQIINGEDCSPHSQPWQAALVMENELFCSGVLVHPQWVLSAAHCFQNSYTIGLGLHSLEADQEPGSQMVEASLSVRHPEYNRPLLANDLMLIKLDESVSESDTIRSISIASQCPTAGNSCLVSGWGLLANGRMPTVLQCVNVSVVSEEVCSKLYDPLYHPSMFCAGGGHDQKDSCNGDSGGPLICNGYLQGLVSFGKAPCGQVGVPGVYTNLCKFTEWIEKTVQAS

By inhibition is commonly meant the relative decrease from the control value, in per cent. Usually Ki stands for a dissociation constant, usually derived from enzyme kinetics or from competition with a known ligand. The low end stands for tighter binding, the high end for weaker binding. Consider `CC[C@H](C)[C@@H]1NC(=O)[C@@H]2CCCN2C(=O)[C@@H]2CCCN2C(=O)[C@H]([C@@H](C)CC)NC(=O)[C@H](CO)NC(=O)[C@H](CCCNC(=N)N)NC(=O)[C@H]([C@@H](C)O)NC(=O)[C@@H]2CSSC[C@H](NC1=O)C(=O)N[C@@H](CC(N)=O)C(=O)N1CCC[C@H]1C(=O)N[C@@H](CC(N)=O)C(=O)NCC(=O)N[C@@H]([C@@H](C)O)C(=O)N2` (cyclo(CNPNGTCTRSIPPI); disulfide 1-7), for which the inhibition came out at 80% in [1]; 60% in the test listed under Homo sapiens; 41% in test [2]; 50% against Plasminogen; 47% in [3]; 85% in test [4]. The inhibition entry on Kallikrein-4 is “Active”. For the same compound, the results for the Ki on Kallikrein-5, at Kallikrein-7 and at Trypsin were 2.1 nM, 16.8 nM and 0.7 nM, respectively.

The values above are taken from ChEMBL document CHEMBL3621201, “Improving the Selectivity of Engineered Protease Inhibitors: Optimizing the P2 Prime Residue Using a Versatile Cyclic Peptide Library” (J Med Chem, 2015).
